Reference: ChEMBL document CHEMBL4265959, “Targeting heme Oxygenase-1 with hybrid compounds to overcome Imatinib resistance in chronic myeloid leukemia cell lines” (Eur J Med Chem, 2018)
Active and inactive are the calls of the source. No cut-off for these calls is given here.

Assays:
K562 = assay: Cytotoxicity against imatinib-sensitive human K562 cells assessed as decrease in cell viability after 24 hrs by XTT assay; type: functional, cell-based; details: K562, 24 h
Method in brief: (§1)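 K562R (imatinib-resistant) or K562S cells seeded at 1×10^4/well in phenol red-free RPMI, left 24 h, then exposed 24 h to various concentrations. XTT reagent added, 2 h incubation, absorbance at 450 nm; IC50 reported. Mean ± SD, four experiments in triplicate.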

K-562R [1] = assay: Cytotoxicity against human K562R cells assessed as decrease in cell viability after 24 hrs by XTT assay; type: functional, cell-based; method in brief: as §1
K-562R [2] = assay: Induction of apoptosis in human K562R cells assessed as viable cells at 10 uM by Annexin V staining-based flow cytometry (reference value: 81.13%); type: functional; details: read-out: Activity
K-562R [3] = assay: Induction of apoptosis in human K562R cells assessed as early apoptotic cells at 10 uM by Annexin V staining-based flow cytometry (reference value: 8.51%); type: functional
K-562R [4] = assay: Induction of apoptosis in human K562R cells assessed as late apoptotic cells at 10 uM by Annexin V staining-based flow cytometry (reference value: 9.49%); type: functional
K-562R [5] = assay: Induction of apoptosis in human K562R cells assessed as necrotic cells at 10 uM by Annexin V staining-based flow cytometry (reference value: 0.87%); type: functional
[6] = molecular target: T1, Heme oxygenase 1 (Homo sapiens) (UniProt P09601); assay: Inhibition of heme oxygenase 1 in human K562R cell lysates assessed as decrease in bilirubin formation at 10 uM after 60 mins by spectrophotometric method
T1 sequence (whole entry): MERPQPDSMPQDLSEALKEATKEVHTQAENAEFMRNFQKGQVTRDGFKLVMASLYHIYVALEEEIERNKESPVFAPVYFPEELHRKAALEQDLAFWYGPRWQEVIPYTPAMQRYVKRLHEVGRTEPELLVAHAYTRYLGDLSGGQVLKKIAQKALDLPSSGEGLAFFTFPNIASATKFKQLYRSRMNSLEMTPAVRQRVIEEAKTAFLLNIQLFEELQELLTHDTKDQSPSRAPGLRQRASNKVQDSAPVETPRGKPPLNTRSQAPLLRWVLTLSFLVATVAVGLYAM
Method in brief: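 Intact K562R cells treated 24 h at 10 μM, then lysate (1 mg/mL) assayed. Mix: 20 mM Tris-HCl pH 7.4, liver biliverdin reductase 0.5–2 mg/mL, 1 mM NADPH, G6P/G6PDH, 25 μM hemin. 60 min at 37 °C in the dark, chloroform extraction, bilirubin by OD 464–530 nm. Mean ± SD, four experiments in triplicate.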

[7] = molecular target: T1, Heme oxygenase 1 (Homo sapiens); assay: Inhibition of heme oxygenase 1 in human K562R cells assessed as decrease in HO-1 mRNA levels at 10 uM by qRT-PCR method; type: cell-based
Method in brief: (§2)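 K562R cells treated 24 h at 10 μM, rinsed in cold PBS and lysed in Trizol. HO-1 and HO-2 mRNA measured by real-time PCR alongside GAPDH. Mean ± SD, four experiments in triplicate.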

K-562R [8] = assay: Induction of ROS production in human K562R cells at 10 uM by DCFH-DA dye based spectrofluorometric method; type: functional, cell-based
Method in brief: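 K562R cells (RPMI-1640, 10% FBS, 37 °C, 5% CO2) treated 24 h at 10 μM, then probed with DCFH-DA. DCF fluorescence read at excitation 488 nm, emission 525 nm, normalized to total protein (F.I./mg protein). Mean ± SD, four experiments in triplicate.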

Heme oxygenase 1 = molecular target: T2, Heme oxygenase 1 (Rattus norvegicus, UniProt P06762); assay: Inhibition of heme oxygenase 1 in Sprague-Dawley rat spleen microsomal fraction assessed as decrease in bilirubin formation using hemin as substrate after 60 mins by spectrophotometric method
T2 sequence (P06762 whole entry): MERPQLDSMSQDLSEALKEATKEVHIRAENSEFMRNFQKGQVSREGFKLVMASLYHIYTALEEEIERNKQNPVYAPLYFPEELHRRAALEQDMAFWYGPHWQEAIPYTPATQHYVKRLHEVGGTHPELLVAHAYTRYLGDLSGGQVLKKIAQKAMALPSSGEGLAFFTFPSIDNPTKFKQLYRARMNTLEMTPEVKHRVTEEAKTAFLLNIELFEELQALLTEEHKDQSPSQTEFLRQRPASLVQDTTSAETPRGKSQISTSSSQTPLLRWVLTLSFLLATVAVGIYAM

[9] = molecular target: Bcr/Abl fusion protein (Homo sapiens) (UniProt P00519+P11274); assay: Inhibition of BCR-ABL in human K562R cells assessed as decrease in CrKL phosphorylation at 10 uM by immuno blot analysis; type: cell-based
Method in brief: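 K562R cells treated 24 h at 10 μM and lysed. 20 μg protein separated on SDS-PAGE, transferred to nitrocellulose and probed with anti-CrkL and anti-pCrkL (1:1,000), then infrared-dye secondary antibody. Densitometry gives pCrkL/CrkL ratio as fold of untreated control. Four experiments in triplicate.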

Lymphocyte = assay: Cytotoxicity against human lymphocytes assessed as decrease in cell viability at 10 uM after 24 hrs by XTT assay; type: cell-based
Method in brief: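 Lymphocytes from healthy volunteers isolated on Ficoll–Paque, grown in RPMI-1640 with 10% FBS and 1% penicillin/streptomycin at 37 °C, 5% CO2, and treated 24 h at 10 μM.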

K-562R [10] = assay: Effect on heme oxygenase 2 mRNA levels in human K562R cells at 10 uM by qRT-PCR method; type: functional, cell-based; method in brief: as §2

Sequence of Bcr/Abl fusion protein (Homo sapiens) (P00519 whole entry, looked up, the tested form may be a part): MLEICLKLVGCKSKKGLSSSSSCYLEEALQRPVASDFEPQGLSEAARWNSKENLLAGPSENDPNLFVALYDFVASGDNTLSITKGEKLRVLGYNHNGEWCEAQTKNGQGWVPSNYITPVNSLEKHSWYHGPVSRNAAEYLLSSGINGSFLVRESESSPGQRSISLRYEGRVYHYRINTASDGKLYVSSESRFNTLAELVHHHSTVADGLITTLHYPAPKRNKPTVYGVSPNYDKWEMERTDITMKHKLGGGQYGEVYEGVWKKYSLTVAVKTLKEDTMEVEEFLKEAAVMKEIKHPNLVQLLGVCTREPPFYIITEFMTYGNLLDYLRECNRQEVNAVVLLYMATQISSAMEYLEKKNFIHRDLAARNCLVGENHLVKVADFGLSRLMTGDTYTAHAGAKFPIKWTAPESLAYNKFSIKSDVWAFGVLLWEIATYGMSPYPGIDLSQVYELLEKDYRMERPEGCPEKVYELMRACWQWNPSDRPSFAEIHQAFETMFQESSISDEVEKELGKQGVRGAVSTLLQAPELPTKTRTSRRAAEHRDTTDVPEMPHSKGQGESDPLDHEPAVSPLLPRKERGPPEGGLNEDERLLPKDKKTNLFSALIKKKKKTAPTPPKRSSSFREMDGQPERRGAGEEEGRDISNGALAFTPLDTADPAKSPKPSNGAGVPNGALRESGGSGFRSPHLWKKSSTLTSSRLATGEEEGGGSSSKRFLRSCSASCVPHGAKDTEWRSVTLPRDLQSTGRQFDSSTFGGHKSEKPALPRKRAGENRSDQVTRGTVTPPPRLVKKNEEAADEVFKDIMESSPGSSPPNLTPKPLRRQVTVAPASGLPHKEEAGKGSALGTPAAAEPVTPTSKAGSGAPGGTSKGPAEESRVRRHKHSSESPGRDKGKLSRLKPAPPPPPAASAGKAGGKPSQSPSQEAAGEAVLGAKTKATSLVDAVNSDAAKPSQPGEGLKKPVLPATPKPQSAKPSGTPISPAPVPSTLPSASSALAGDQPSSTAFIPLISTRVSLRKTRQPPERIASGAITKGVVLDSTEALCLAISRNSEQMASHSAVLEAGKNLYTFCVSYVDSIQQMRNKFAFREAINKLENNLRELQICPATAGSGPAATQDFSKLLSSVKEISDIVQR
Sequence of Bcr/Abl fusion protein (Homo sapiens) (P11274 whole entry, looked up, the tested form may be a part): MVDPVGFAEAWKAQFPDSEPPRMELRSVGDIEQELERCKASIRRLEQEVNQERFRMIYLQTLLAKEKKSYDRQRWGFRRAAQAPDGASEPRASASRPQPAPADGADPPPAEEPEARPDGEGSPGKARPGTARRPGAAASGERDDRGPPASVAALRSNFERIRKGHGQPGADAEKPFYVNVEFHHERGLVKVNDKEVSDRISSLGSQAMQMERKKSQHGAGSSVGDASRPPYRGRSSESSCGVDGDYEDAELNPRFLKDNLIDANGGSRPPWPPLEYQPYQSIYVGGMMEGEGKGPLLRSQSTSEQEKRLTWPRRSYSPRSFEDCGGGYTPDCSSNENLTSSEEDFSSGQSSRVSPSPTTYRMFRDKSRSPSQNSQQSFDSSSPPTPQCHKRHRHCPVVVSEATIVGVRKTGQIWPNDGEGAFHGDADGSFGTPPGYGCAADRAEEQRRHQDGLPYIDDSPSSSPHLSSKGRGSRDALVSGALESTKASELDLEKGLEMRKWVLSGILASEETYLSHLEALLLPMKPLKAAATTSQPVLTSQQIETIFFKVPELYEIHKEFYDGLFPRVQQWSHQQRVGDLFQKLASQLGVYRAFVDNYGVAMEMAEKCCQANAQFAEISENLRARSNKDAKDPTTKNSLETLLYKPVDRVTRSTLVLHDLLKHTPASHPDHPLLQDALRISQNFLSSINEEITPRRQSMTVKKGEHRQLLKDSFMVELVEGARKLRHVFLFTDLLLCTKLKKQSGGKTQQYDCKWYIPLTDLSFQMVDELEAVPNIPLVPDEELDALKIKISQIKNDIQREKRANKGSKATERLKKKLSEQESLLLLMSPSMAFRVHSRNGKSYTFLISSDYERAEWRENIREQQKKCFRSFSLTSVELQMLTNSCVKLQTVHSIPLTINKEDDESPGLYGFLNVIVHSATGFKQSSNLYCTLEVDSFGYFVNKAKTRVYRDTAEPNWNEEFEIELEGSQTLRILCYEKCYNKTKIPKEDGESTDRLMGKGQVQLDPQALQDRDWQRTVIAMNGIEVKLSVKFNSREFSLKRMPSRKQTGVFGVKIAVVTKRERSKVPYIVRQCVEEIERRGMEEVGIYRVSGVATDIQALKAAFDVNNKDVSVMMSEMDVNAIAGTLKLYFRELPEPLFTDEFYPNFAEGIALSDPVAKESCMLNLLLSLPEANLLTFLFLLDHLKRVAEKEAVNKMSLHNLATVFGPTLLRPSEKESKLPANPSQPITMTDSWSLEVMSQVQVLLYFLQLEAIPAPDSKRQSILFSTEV

Cc1ccc(NC(=O)c2ccc(CN3CCN(C)CC3)cc2)cc1Nc1nccc(-c2cccnc2)n1 [IMATINIB]
IC50 (K562): 1 µM
IC50 (K-562R [1]): 98.8 µM
viability at 10 µM (K-562R [2]): 89.4%
Activity (K-562R [3]): 6.25%
Activity (K-562R [4]): 3.6%
Activity (K-562R [5]): 0.79%
inhibition [6]: Active
inhibition [7]: inactive
Activity (K-562R [8]): inactive
IC50 (Heme oxygenase 1): > 100 µM

COc1ccc(C(=O)Nc2ccc(C)c(Nc3nccc(-c4cccnc4)n3)c2)c(OCCCCn2ccnc2)c1
IC50 (K562): 58.9 µM
IC50 (K-562R [1]): 46.6 µM
IC50 (Heme oxygenase 1): 61.6 µM

Cc1ccc(NC(=O)c2cccc(OCCCCn3ccnc3)c2)cc1Nc1nccc(-c2cccnc2)n1
IC50 (K562): 74.6 µM
IC50 (K-562R [1]): 63.4 µM
IC50 (Heme oxygenase 1): 38.5 µM

Cc1ccc(OCCCCn2ccnc2)c(C(=O)Nc2ccc(C)c(Nc3nccc(-c4cccnc4)n3)c2)c1
IC50 (K562): 59.5 µM
IC50 (K-562R [1]): 48.6 µM
IC50 (Heme oxygenase 1): 0.95 µM

Brc1cccc(OCCCCn2ccnc2)c1
IC50 (K562): 68.3 µM
IC50 (K-562R [1]): 81.7 µM
inhibition [6]: Active
Activity (K-562R [8]): Active

Cc1ccc(NC(=O)c2ccccc2OCCCCn2ccnc2)cc1Nc1nccc(-c2cccnc2)n1
IC50 (K562): 47.5 µM
IC50 (K-562R [1]): 83.4 µM
IC50 (Heme oxygenase 1): 28 µM

Cc1ccc(NC(=O)c2cc(Br)cc(OCCCCn3ccnc3)c2)cc1Nc1nccc(-c2cccnc2)n1
IC50 (K562): 6.5 µM
IC50 (K-562R [1]): 19.1 µM
inhibition [9]: Active
Activity (Lymphocyte): Non-Toxic
viability at 10 µM (K-562R [2]): 41.2%
Activity (K-562R [3]): 1.55%
Activity (K-562R [4]): 47.6%
Activity (K-562R [5]): 9.65%
inhibition [6]: Active
Activity (K-562R [10]): inactive
Activity (K-562R [8]): Active
IC50 (Heme oxygenase 1): 28.6 µM

Ic1ccc(OCCCCn2ccnc2)cc1
IC50 (K562): 69.1 µM
IC50 (K-562R [1]): 84.4 µM
inhibition [6]: Active
Activity (K-562R [8]): Active

Cc1ccc(NC(=O)c2ccc(OCCCCn3ccnc3)c(I)c2)cc1Nc1nccc(-c2cccnc2)n1
IC50 (K562): 32.5 µM
IC50 (K-562R [1]): 52.4 µM
inhibition [9]: Active
IC50 (Heme oxygenase 1): 74.9 µM

Cc1ccc(NC(=O)c2ccc([N+](=O)[O-])c(OCCCCn3ccnc3)c2)cc1Nc1nccc(-c2cccnc2)n1
IC50 (K562): 25 µM
IC50 (K-562R [1]): 47.6 µM
inhibition [9]: Active
Activity (Lymphocyte): Non-Toxic
viability at 10 µM (K-562R [2]): 82.4%
Activity (K-562R [3]): 2.15%
Activity (K-562R [4]): 14.2%
Activity (K-562R [5]): 1.25%
IC50 (Heme oxygenase 1): 4.03 µM

COc1cc(C(=O)Nc2ccc(C)c(Nc3nccc(-c4cccnc4)n3)c2)ccc1OCCCCn1ccnc1
IC50 (K562): 29.5 µM
IC50 (K-562R [1]): 27.1 µM
inhibition [9]: Active
Activity (Lymphocyte): Non-Toxic
viability at 10 µM (K-562R [2]): 60.4%
Activity (K-562R [3]): 4.4%
Activity (K-562R [4]): 32.3%
Activity (K-562R [5]): 2.9%
IC50 (Heme oxygenase 1): 56.6 µM

Cc1ccc(NC(=O)c2cc(I)ccc2OCCCCn2ccnc2)cc1Nc1nccc(-c2cccnc2)n1
IC50 (K562): 66.5 µM
IC50 (K-562R [1]): 81.7 µM
IC50 (Heme oxygenase 1): 38.9 µM

COc1ccc(C(=O)Nc2ccc(C)c(Nc3nccc(-c4cccnc4)n3)c2)cc1OCCCCn1ccnc1
IC50 (K562): 10.1 µM
IC50 (K-562R [1]): 18.7 µM
inhibition [9]: Active
Activity (Lymphocyte): Non-Toxic
viability at 10 µM (K-562R [2]): 51.3%
Activity (K-562R [3]): 5.4%
Activity (K-562R [4]): 39.5%
Activity (K-562R [5]): 3.85%
inhibition [6]: Active
Activity (K-562R [10]): inactive
Activity (K-562R [8]): Active
IC50 (Heme oxygenase 1): 15.1 µM

Cc1ccc(NC(=O)c2ccc(Br)cc2OCCCCn2ccnc2)cc1Nc1nccc(-c2cccnc2)n1
IC50 (K562): 66.1 µM
IC50 (K-562R [1]): 44.6 µM
inhibition [9]: Active
IC50 (Heme oxygenase 1): 0.95 µM

Cc1ccc(NC(=O)c2ccc(OCCCCn3ccnc3)cc2)cc1Nc1nccc(-c2cccnc2)n1
IC50 (K562): 49.9 µM
IC50 (K-562R [1]): 99.4 µM
IC50 (Heme oxygenase 1): 66.2 µM

Cc1ccc(N)cc1Nc1nccc(-c2cccnc2)n1
IC50 (Heme oxygenase 1): > 100 µM

Cc1ccc(NC(=O)c2ccc(OCCCCn3ccnc3)c(Br)c2)cc1Nc1nccc(-c2cccnc2)n1
IC50 (K562): 12 µM
IC50 (K-562R [1]): 31.8 µM
inhibition [9]: Active
Activity (Lymphocyte): Non-Toxic
viability at 10 µM (K-562R [2]): 83.8%
Activity (K-562R [3]): 2.3%
Activity (K-562R [4]): 13.15%
Activity (K-562R [5]): 0.65%
IC50 (Heme oxygenase 1): 0.92 µM

Cc1ccc(NC(=O)c2ccc(I)cc2OCCCCn2ccnc2)cc1Nc1nccc(-c2cccnc2)n1
IC50 (K562): 57.4 µM
IC50 (K-562R [1]): 51.8 µM
IC50 (Heme oxygenase 1): 15.1 µM
